The source made the active and inactive calls. No cut-off for these calls is given here. Some results are limits rather than exact numbers.

The IC50 is the concentration that gives 50% inhibition. A higher IC50 goes with weaker potency in that assay.

In assay [1] the test system is HepG2. Kind of assay: Cytotoxicity against human HepG2 cells by MTT assay. Format: functional, cell-based. In short, it runs like this:
(§1)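 Cells grown in DMEM with 10% FBS, penicillin and streptomycin at 37 °C under 5% CO₂. Seeded at 5 × 10³ per 100 µl per well and exposed to compound at 0.5–50 µM for 72 h. MTT (5 mg/ml) added for 5 h, formazan dissolved in DMSO, absorbance read at 490 nm. IC₅₀ is the concentration giving 50% growth inhibition; means of three independent determinations.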
(Formazan colour is commonly taken as a measure of viable cells.)

Assay [2] relates to HepG2. The experiment in a line: Cell cycle arrest in human HepG2 cells assessed as accumulation at subG0 phase at 25 uM after 36 hrs by FACSan flow cytometry. Type of assay: functional. The method in brief:
(§2)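 Cells were treated for 36 h, then washed twice in ice-cold PBS and fixed overnight in 70% ethanol at 4 °C. They were resuspended at 5 × 10⁵/ml in propidium iodide (50 µg/ml in 0.1% sodium citrate, 0.03% v/v Nonidet P-40) and held 30 min on ice. DNA-content histograms were read by FACScan flow cytometry, with sub-G₀ scored as apoptotic.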
For orientation: In flow cytometry, cells or beads pass a laser one at a time.

A further assay concerns HeLa. Kind of assay: Growth inhibition of human HeLa cells after 72 hrs by MTT assay. Format: functional, cell-based. The method in brief: as §1
The subject of assay [3] is HepG2. Kind of assay: Cell cycle arrest in human HepG2 cells assessed as accumulation at G2 phase at 10 uM after 36 hrs by FACSan flow cytometry. Type of assay: functional. The method in brief: as §2
For assay [4], the system named is HepG2. Kind of assay: Cell cycle arrest in human HepG2 cells assessed as accumulation at S phase at 10 uM after 36 hrs by FACSan flow cytometry. Format: functional. The method in brief:
as §2

The next assay relates to MCF7. Kind of assay: Growth inhibition of human MCF7 cells after 72 hrs by MTT assay. Type of assay: functional, cell-based. Conditions: MCF7, 72 h. The method in brief:
as §1

Assay [5] can be described thus: Growth inhibition of human CNE1 cells after 72 hrs by MTT assay. Format: functional, cell-based. As to conditions: CNE. In short, it runs like this: as §1
Assay [6] can be described thus: Growth inhibition of human CNE2 cells after 72 hrs by MTT assay. Format: functional, cell-based. As to conditions: CNE-2, 72 h. In short, it runs like this:
as §1

Assay [7] has as its system HepG2. Kind of assay: Induction of apoptosis in human HepG2 cells assessed as DNA fragmentation at 10 uM after 36 hrs by agarose gel electrophoresis. Type of assay: functional, cell-based. The method in brief: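 HepG-2 cells (1 × 10⁶) exposed to 0, 5, 10, 25 and 50 µM for 36 h, then trypsinized and lysed in 10 mM Tris–HCl pH 7.4, 10 mM EDTA, 0.5% Triton X-100 and proteinase K (200 µg/ml). DNA isolated by organic extraction, run on 2% agarose and stained with ethidium bromide to detect laddering.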

For assay [8], the system named is HepG2. Kind of assay: Induction of apoptosis in human HepG2 cells assessed as change in cellular morphology at 10 uM after 36 hrs […]. Format: functional, cell-based.
In assay [9] the test system is HepG2. The experiment in a line: Cell cycle arrest in human HepG2 cells assessed as accumulation at G1 phase at 5 uM after 36 hrs by FACSan flow cytometry. Type of assay: functional. The method in brief: as §2
The test system of assay [10] is HepG2. The experiment in a line: Cell cycle arrest in human HepG2 cells assessed as accumulation at subG0 phase at 5 uM after 36 hrs by FACSan flow cytometry. Type of assay: functional. In short, it runs like this: as §2
Assay [11] has as its system HepG2. Kind of assay: Cell cycle arrest in human HepG2 cells assessed as accumulation at G2 phase at 5 uM after 36 hrs by FACSan flow cytometry. Format: functional. In short, it runs like this:
as §2

For assay [12], the system named is HepG2. The experiment in a line: Cell cycle arrest in human HepG2 cells assessed as accumulation at S phase at 5 uM after 36 hrs by FACSan flow cytometry. Type of assay: functional. In short, it runs like this:
as §2

Assay [13] has as its system HepG2. The experiment in a line: Cell cycle arrest in human HepG2 cells assessed as accumulation at subG0 phase at 10 uM after 36 hrs by FACSan flow cytometry. Type of assay: functional. In short, it runs like this:
as §2

The subject of assay [14] is HepG2. The experiment in a line: Cell cycle arrest in human HepG2 cells assessed as accumulation at G1 phase at 10 uM after 36 hrs by FACSan flow cytometry. Type of assay: functional. The method in brief:
as §2

Assay [15] concerns HepG2. The experiment in a line: Cell cycle arrest in human HepG2 cells assessed as accumulation at G1 phase at 25 uM after 36 hrs by FACSan flow cytometry. Type of assay: functional. In short, it runs like this: as §2
Assay [16] deals with HepG2. The experiment in a line: Cell cycle arrest in human HepG2 cells assessed as accumulation at G2 phase at 25 uM after 36 hrs by FACSan flow cytometry. Type of assay: functional. In short, it runs like this:
as §2

The subject of assay [17] is HepG2. Kind of assay: Cell cycle arrest in human HepG2 cells assessed as accumulation at S phase at 25 uM after 36 hrs by FACSan flow cytometry. Format: functional. In short, it runs like this:
as §2

Assay [18] concerns HepG2. Kind of assay: Cell cycle arrest in human HepG2 cells assessed as accumulation at subG0 phase at 50 uM after 36 hrs by FACSan flow cytometry. Type of assay: functional. The method in brief: as §2
Assay [19] deals with HepG2. The experiment in a line: Cell cycle arrest in human HepG2 cells assessed as accumulation at G1 phase at 50 uM after 36 hrs by FACSan flow cytometry. Type of assay: functional. The method in brief: as §2
Assay [20] relates to HepG2. The experiment in a line: Cell cycle arrest in human HepG2 cells assessed as accumulation at G2 phase at 50 uM after 36 hrs by FACSan flow cytometry. Format: functional. In short, it runs like this:
as §2

Assay [21] concerns HepG2. The experiment in a line: Cell cycle arrest in human HepG2 cells assessed as accumulation at S phase at 50 uM after 36 hrs by FACSan flow cytometry. Format: functional. The method in brief:
as §2

The subject of assay [22] is HepG2. The experiment in a line: Induction of apoptosis in human HepG2 cells assessed as caspase 3 activation at 50 uM after 2 to 24 hrs. Format: functional, cell-based. The method in brief: (§3)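 HepG-2 cells were treated for 0, 2, 4, 8, 14 and 24 h. Lysates were made on ice and cleared at 20,000g, 4 °C, and protein was measured by Bradford. 0.1 mg protein was incubated 2 h at 37 °C with Ac-DEVD-pNA (caspase-3), Ac-IETD-pNA (caspase-8) or Ac-LEHD-pNA (caspase-9), and pNA release was read at 405 nm.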

The test system of assay [23] is HepG2. The experiment in a line: Induction of apoptosis in human HepG2 cells assessed as caspase 8 activation at 50 uM after 2 to 24 hrs. Type of assay: functional, cell-based. The method in brief: as §3
Assay [24] deals with HepG2. Kind of assay: Induction of apoptosis in human HepG2 cells assessed as caspase 9 activation at 50 uM after 2 to 24 hrs. Format: functional, cell-based. The method in brief: as §3
The subject of assay [25] is HepG2. Kind of assay: Induction of apoptosis in human HepG2 cells assessed as decrease in Bcl2 mRNA expression after 26 hrs by RT-PCR. Type of assay: functional, cell-based. The method in brief: (§4)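 HepG-2 cells treated at 0, 5, 10, 25 and 50 µM for 26 h. cDNA made from 1 µg total RNA and amplified for Bcl-2 and Bax over 30 cycles (98 °C 15 s, 57 °C 10 s, 72 °C 35 s), with GAPDH as control. Results expressed as fold change relative to control.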

The test system of assay [26] is HepG2. The experiment in a line: Induction of apoptosis in human HepG2 cells assessed as increase in […] mRNA expression after 26 hrs by RT-PCR. Format: functional, cell-based. The method in brief: as §4

In the case of `COc1ccc(-c2cc(=O)c3cc(C(C)C)ccc3o2)cc1`, the IC50 in the assay on HepG2 [1] turned out to be 9.9 µM.

`CC(C)c1ccc2oc(-c3ccc([N+](=O)[O-])cc3)cc(=O)c2c1` registered an IC50 in the assay with HepG2 [1] above 50 µM.

The compound `CC(C)c1ccc2oc(-c3cccc([N+](=O)[O-])c3)cc(=O)c2c1` had an IC50 in the assay with HepG2 [1] above 50 µM.

As to `CC(C)c1ccc2oc(-c3ccccc3)cc(=O)c2c1`, it took 6.4 µM to reach half-maximal inhibition in the assay on HepG2 [1] (IC50).

Regarding `COc1ccccc1-c1cc(=O)c2cc(C(C)C)ccc2o1`, the concentration for half-maximal inhibition (IC50) in the assay on HepG2 [1] is 5.4 µM.

As to `COc1cc(OC)cc(-c2cc(=O)c3cc(Cl)ccc3o2)c1`, the IC50 with HepG2 [1] was determined as 1.1 µM; in the assay on HeLa, 3 µM; in the assay on MCF7, 7.4 µM; in assay [5], 10.4 µM; in [6], 12.9 µM. In addition, the Activity with HepG2 [2] is reported as 55.83%; with HepG2 [3], 13.47%; with HepG2 [4], 13.32%; in the assay with HepG2 [9] it was 41.67%; in the assay on HepG2 [10] it was 21.54%; with HepG2 [11], 16.47%. Further, the Activity with HepG2 [12] is recorded as 20.32%; in the assay on HepG2 [13], 34.54%; in the assay with HepG2 [14], 38.67%; with HepG2 [15] it was 23.38%; in the assay on HepG2 [16], 11.47%; with HepG2 [17] it was 9.32%. Further, the Activity was 79.32% with HepG2 [18]; 11.52% with HepG2 [19]; 5.69% in the assay with HepG2 [20]; 3.47% in the assay on HepG2 [21]; “Dose-dependent effect” in the assay on HepG2 [25]. Moreover, the result in the assay on HepG2 [7], in the assay with HepG2 [8], in the assay with HepG2 [22], in the assay on HepG2 [23], with HepG2 [24] and in the assay with HepG2 [26] was Active.

`O=c1cc(C2CCCCC2)oc2c1ccc1ccccc12` came in with an IC50 in the assay on HepG2 [1] of 2.9 µM.

As for `COc1cc(-c2cc(=O)c3cc(C(C)C)ccc3o2)cc(OC)c1OC`, in the assay with HepG2 [1], 3.6 µM corresponded to half-maximal inhibition (IC50). This IC50 and that of the compound before are within 1.5-fold of each other.

In turn, `COc1cccc(-c2cc(=O)c3cc(C(C)C)ccc3o2)c1` displayed a concentration for half-maximal inhibition (IC50) with HepG2 [1] of 2.1 µM.

Regarding `CC(C)c1ccc2oc(C3CCCC3)cc(=O)c2c1`, inhibition in the assay on HepG2 [1] was half-maximal at 8.6 µM (IC50).

In turn, `O=c1cc(C2CCCCC2)oc2ccc(Cl)cc12` came in with an IC50 in the assay with HepG2 [1] of 20 µM.

`O=c1cc(C2CCCC2)oc2c1ccc1ccccc12` had an IC50 in the assay with HepG2 [1] of 6.1 µM.

`O=c1cc(C2CCCC2)oc2ccc(Cl)cc12` came in with an IC50 in the assay on HepG2 [1] of 13.4 µM. Compared with the last compound, the IC50 is about 2.2-fold higher.

On to `CC(C)c1ccc2oc(C3CCCCC3)cc(=O)c2c1`, for which the IC50 with HepG2 [1] was determined as 18 µM. This IC50 and that of the compound before are within 1.5-fold of each other.

The values are drawn from ChEMBL document CHEMBL1221296, “New synthetic flavone derivatives induce apoptosis of hepatocarcinoma cells” (Bioorg Med Chem, 2010).
